Key:
H9 = assay: Reduction in cell viability of human H9 cells; assay type: cell-based
[1] = Therapeutic index, ratio of IC50 for human H9 cells to EC50 for HIV1 3B; assay type: cell-based; conditions: read-out: Ratio IC50/EC50
[2] = tested on: Human immunodeficiency virus 1; assay: Antiviral activity against HIV1 3B replication in H9 cells; assay type: functional, organism-based; conditions: Human immunodeficiency virus 1, 3B
Liver microsomes = assay: Intrinsic clearance in human liver microsomes at 1 uM; assay type: ADME, Microsome
Procedure, shortened: (§1)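 Compound in 100 mM sodium phosphate, pH 7.4, with 0.1 mg/mL human liver microsomes and 5 mM MgCl2. Preincubated 10 min at 37 °C, then started with NADPH (15 mM stock). Run in duplicate, with NADPH-free controls. Sampled at 0–60 min and quenched in ice-cold acetonitrile with internal standard. Quantified by HPLC-UV; % remaining relative to 0 min gave t1/2, and scaled Clint in L/min/kg.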

[3] = Metabolic stability in human liver microsomes assessed as half life at 1 uM; assay type: ADME, Microsome; procedure, shortened: as §1

Compound	IC50 (H9) [µM]	selectivity ratio [1]	EC50 [2] [µM]	clearance (Liver microsomes) [mL/min/kg]	half-life at 1 µM [3] [min]
Cc1cc(=O)oc2c3c(ccc12)NC(C)(C)[C@H](OC(=O)C12CCC(C)(C(=O)O1)C2(C)C)[C@@H]3OC(=O)C12CCC(C)(C(=O)O1)C2(C)C (some centres undefined)	> 32	> 42	0.77	700	9.6
Cc1cc(=O)oc2c3c(c(O)cc12)OC(C)(C)[C@H](OC(=O)C12CCC(C)(C(=O)O1)C2(C)C)[C@@H]3OC(=O)C12CCC(C)(C(=O)O1)C2(C)C (some centres undefined)	> 38	> 25	1.5	2300	3.1
Cc1cn([C@H]2C[C@H](N=[N+]=[N-])[C@@H](CO)O2)c(=O)[nH]c1=O [ZIDOVUDINE]	1900	38000	0.05		
Cc1c(O)c2ccc3c(c2oc1=O)[C@@H](OC(=O)C12CCC(C)(C(=O)O1)C2(C)C)[C@@H](OC(=O)C12CCC(C)(C(=O)O1)C2(C)C)C(C)(C)O3 (some centres undefined)	31	15	2.1	2000	3.5
Cc1cc2c(c3oc(=O)cc(O)c13)[C@@H](OC(=O)C13CCC(C)(C(=O)O1)C3(C)C)[C@@H](OC(=O)C13CCC(C)(C(=O)O1)C3(C)C)C(C)(C)O2 (some centres undefined)	14	12	1.2		
Cc1cc(=O)oc2c3c(ccc12)OC(C)(C)[C@H](OC(=O)C12CCC(C)(C(=O)O1)C2(C)C)[C@@H]3OC(=O)C12CCC(C)(C(=O)O1)C2(C)C (some centres undefined)	> 10	> 500	0.02	2000	3.4
CC1(C)Oc2ccc3c(O)cc(=O)oc3c2[C@@H](OC(=O)C23CCC(C)(C(=O)O2)C3(C)C)[C@H]1OC(=O)C12CCC(C)(C(=O)O1)C2(C)C (some centres undefined)	> 40	> 3	15		
